# Screens as filed in PubChem.
# LYP inh 2: inhibitors of human LYP (PTPN22) phosphatase; recombinant LYP catalytic domain, DiFMUP fluorescence; inhibition, % at 2 µM; actives 0.21% (n = 96,000);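 active means inhibition at 2 µM at or above a set limit, the screen mean plus 3 SD, cut at about 24% in these data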;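 further: 0% = DMSO with enzyme and 100% = enzyme fully blocked by orthovanadate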
# LYP act: LYP (human) phosphatase activation; Q9Y2R2; recombinant LYP, DiFMUP fluorescence; 0 = plate median, 100 = signal doubled; activation, % at 2 µM; actives 0.11% (n = 96,000);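 active means activation at 2 µM above a set limit, the mean plus 5 SD, cut at about 37% in these data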
# PLK1 PBD inh: inhibitors of human Plk1 polo box domain binding; AID 693; inhibition, %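 (tested at about 20 µM)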; P53350; Plk1 PBD phosphopeptide binding, fluorescence polarization; actives 0.13% (n = 97,000); in the data active means inhibition above about 34%, passing the limit was not always enough
# HIV Rev-RRE inh: inhibitors of HIV-1 Rev-RRE RNA interaction. P05866. Rev peptide-RRE RNA binding, FRET. inhibition, % at 8 µM. actives 0.79% (n = 97,000). AID 704;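 active means inhibition above the screen-wide mean plus 3 SD, cut at about 35% in these data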;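 further: 0% = median DMSO wells and 100% = median Neomycin B control wells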
#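 Test system – labelled RRE RNA duplex and labelled Rev peptide · Signal – fluorescein-to-Cy5 FRET, 480 nm excitation · Evaluation – % inhibition of FRET ratio versus controls · Benchmarks – DMSO low control, neomycin B high control · Incubation – 5 min RNA-compound premix plus 15 min binding step, 25 °C · Medium – HEPES pH 7.5 salt buffer with EDTA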
# PLK1 inh: blocks human PLK1 kinase activity; P53350; recombinant PLK1 kinase, TR-FRET peptide phosphorylation; inhibition, % at 10 µM; actives 0.53% (n = 97,000); AID 619;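 active means inhibition of 50% or more in the single-concentration screen; inactive means inhibition below 50%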;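 further: 0% = DMSO max control and 100% = H-89 dihydrochloride min control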
# EphB4 ephrin blk: EphB4-ephrin-B2 interaction antagonism; P54760; actives 0.15% (n = 97,000); EphB4 LBD / TNYL-RAW-Alexa532 peptide, fluorescence polarization; inhibition, % at 7 µM;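 active means inhibition above the screen-wide mean inhibition plus 3 SD, cut at about 15% in these data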;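 further: 0% = DMSO wells and 100% = excess unlabeled TNYL-RAW peptide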
# PLK1 inh conf: confirmation of human PLK1 kinase inhibitors. shares compounds with PLK1 inh. recombinant PLK1 kinase, TR-FRET peptide phosphorylation. inhibition, % at 10 µM. actives 20% (n = 210);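 active means inhibition at or above 50% in each of two repeat confirmation tests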;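 further: 0% = DMSO max control and 100% = H-89 kinase-blocked min control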
# TR-FRET interf: Plk1 assay compound interference counter-screen hit; AID 756; inhibition (interference), % at 10 µM; shares compounds with PLK1 inh; Plk1 TR-FRET assay interference, compound added post-reaction; 210 tested, under 10 active;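 active means both duplicate runs show 50% or greater inhibition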;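 further: 0% = DMSO max control and 100% = H-89 min control inhibited reaction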
# Redox H2O2 DR: generates H2O2 by redox cycling, flagging false Plk1 PBD hits | shares compounds with PLK1 PBD inh | redox cycling H2O2 generation, DTT, counter-screen | EC50, µM | 120 tested, under 10 active; call rule not given here
# An asterisk follows results filed as active; · = no result given. In the library only some 2% were active in any assay of this set; here they are far more common.
SMILES,LYP inh 2,LYP act,PLK1 PBD inh,HIV Rev-RRE inh,PLK1 inh,EphB4 ephrin blk,others
CCCCn1c(N)c(C(=O)NCc2cccs2)c2nc3ccccc3nc21,20.7,-17.3,3.0,12.1,5.0,2.0,
CCN(CC)CCN=C(C)c1c(O)n(-c2ccccc2OC)c(=O)[nH]c1=O,-11.8,9.6,-5.7,7.7,-3.7,-1.3,
Cc1ccc(-n2c(O)c(C=NCCN3CCOCC3)c(=O)[nH]c2=O)cc1,3.1,-1.5,44.1*,6.2,-34.5,-4.7,Redox H2O2 DR=>50
CCn1c(O)c(C=Nc2ccc(N3CCOCC3)c(Br)c2)c(=O)n(CC)c1=S,11.6,-12.5,-34.8,26.8,-6.5,0.0,
CN(C)c1ccc(CN2CC=C(c3ccc(F)cc3)CC2)cc1,2.1,-4.2,7.7,-4.7,-9.7,3.5,
O=P(O)(O)COc1ccccc1O,-8.6,6.9,2.5,5.1,-3.3,1.1,
C=CCn1c(=O)c(C=Nc2cccc([N+](=O)[O-])c2)c(O)n(CCCC)c1=O,9.6,-7.4,4.1,45.0*,-11.7,3.7,
CN(C)C(=O)Oc1ccc(-c2nnco2)cc1,·,·,-7.9,4.4,77.9*,3.5,PLK1 inh conf=-11.2;TR-FRET interf=-58.3
